Assay results as given in ChEMBL document CHEMBL5058577, “EUbOPEN Chemogenomics Library 2 (Multiplex)” (2022).

Test system: U2OS
Assay: Multiplex assay against U2OS
Type: toxicity, cell-based
Conditions: human
How it was run: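 Cells stained live at seeding with Hoechst33342, BioTracker Green Microtubule Cytoskeleton Dye, MitoTracker Red and Annexin V Alexa Fluor 680 were imaged on a CQ1 microscope at 37°C and 5% CO2 after compound addition. Their classification by CellPathfinder machine-learning gating ran from Hoechst high-intensity objects versus normal cells, to healthy, pyknosed or fragmented nuclei among normal cells, to mitotic or apoptotic among pyknosed cells. Tubulin, mitochondrial-mass and membrane-permeability phenotypes are per cents of healthy-nucleus cells.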

[1] = 12 h, 1 µM, compound concentration 1 uM, replicate 1
[2] = 12 h, 1 µM, compound concentration 1 uM, replicate 2
[3] = 12 h, 10 µM, compound concentration 10 uM, replicate 1
[4] = 12 h, 10 µM, compound concentration 10 uM, replicate 2
[5] = 24 h, 1 µM, compound concentration 1 uM, replicate 1
[6] = 24 h, 1 µM, compound concentration 1 uM, replicate 2
[7] = 24 h, 10 µM, compound concentration 10 uM, replicate 1
[8] = 24 h, 10 µM, compound concentration 10 uM, replicate 2
[9] = 48 h, 1 µM, compound concentration 1 uM, replicate 1
[10] = 48 h, 1 µM, compound concentration 1 uM, replicate 2
[11] = 48 h, 10 µM, compound concentration 10 uM, replicate 1
[12] = 48 h, 10 µM, compound concentration 10 uM, replicate 2

SMILES: C[C@H]1[C@H]2CC[C@H]3[C@@H]4CC=C5C[C@@H](N(C)C)CC[C@]5(C)[C@H]4CC[C@]23CN1C [CONESSINE]
- Population Apoptotic (%) [1]: 80%
- Population Fragmented Nuclei (%) [1]: 23%
- Population Healthy Nuclei (%) [1]: 70%
- Population Hoechst High Intensity Objects (%) [1]: 2%
- Population Membrane Permeable-Phenotype (%) [1]: 5%
- Population Mitochondria Different-Phenotype (%) [1]: 1%
- Population Mitotic Cells (%) [1]: 20%
- Population Normal (%) [1]: 97%
- Population Pyknosed Nuclei (%) [1]: 6%
- Population Tubulin-Different-Phenotype (%) [1]: 2%
- Total Cell Count [1]: 248
- Population Apoptotic (%) [2]: 58%
- Population Fragmented Nuclei (%) [2]: 16%
- Population Healthy Nuclei (%) [2]: 73%
- Population Hoechst High Intensity Objects (%) [2]: 1%
- Population Mitochondria Different-Phenotype (%) [2]: 2%
- Population Mitotic Cells (%) [2]: 41%
- Population Normal (%) [2]: 98%
- Population Pyknosed Nuclei (%) [2]: 9%
- Population Tubulin-Different-Phenotype (%) [2]: 3%
- Total Cell Count [2]: 124
- Population Apoptotic (%) [3]: 55%
- Population Fragmented Nuclei (%) [3]: 19%
- Population Healthy Nuclei (%) [3]: 71%
- Population Hoechst High Intensity Objects (%) [3]: 2%
- Population Membrane Permeable-Phenotype (%) [3]: 5%
- Population Mitochondria Different-Phenotype (%) [3]: 0%
- Population Mitotic Cells (%) [3]: 45%
- Population Normal (%) [3]: 97%
- Population Pyknosed Nuclei (%) [3]: 8%
- Population Tubulin-Different-Phenotype (%) [3]: 1%
- Total Cell Count [3]: 237
- Population Apoptotic (%) [4]: 100%
- Population Fragmented Nuclei (%) [4]: 17%
- Population Healthy Nuclei (%) [4]: 68%
- Population Hoechst High Intensity Objects (%) [4]: 0%
- Population Membrane Permeable-Phenotype (%) [4]: 8%
- Population Mitochondria Different-Phenotype (%) [4]: 5%
- Population Mitotic Cells (%) [4]: 0%
- Population Normal (%) [4]: 99%
- Population Pyknosed Nuclei (%) [4]: 13%
- Population Tubulin-Different-Phenotype (%) [4]: 6%
- Total Cell Count [4]: 107
- Population Apoptotic (%) [5]: 90%
- Population Fragmented Nuclei (%) [5]: 18%
- Population Healthy Nuclei (%) [5]: 74%
- Population Hoechst High Intensity Objects (%) [5]: 2%
- Population Membrane Permeable-Phenotype (%) [5]: 6%
- Population Mitochondria Different-Phenotype (%) [5]: 1%
- Population Mitotic Cells (%) [5]: 9%
- Population Normal (%) [5]: 97%
- Population Pyknosed Nuclei (%) [5]: 7%
- Population Tubulin-Different-Phenotype (%) [5]: 3%
- Total Cell Count [5]: 307
- Population Apoptotic (%) [6]: 100%
- Population Fragmented Nuclei (%) [6]: 11%
- Population Healthy Nuclei (%) [6]: 81%
- Population Hoechst High Intensity Objects (%) [6]: 1%
- Population Membrane Permeable-Phenotype (%) [6]: 8%
- Population Mitochondria Different-Phenotype (%) [6]: 5%
- Population Mitotic Cells (%) [6]: 0%
- Population Normal (%) [6]: 98%
- Population Tubulin-Different-Phenotype (%) [6]: 7%
- Total Cell Count [6]: 153
- Population Apoptotic (%) [7]: 65%
- Population Fragmented Nuclei (%) [7]: 20%
- Population Healthy Nuclei (%) [7]: 71%
- Population Hoechst High Intensity Objects (%) [7]: 2%
- Population Membrane Permeable-Phenotype (%) [7]: 2%
- Population Mitochondria Different-Phenotype (%) [7]: 0%
- Population Mitotic Cells (%) [7]: 35%
- Population Normal (%) [7]: 97%
- Population Pyknosed Nuclei (%) [7]: 7%
- Population Tubulin-Different-Phenotype (%) [7]: 1%
- Total Cell Count [7]: 265
- Population Apoptotic (%) [8]: 100%
- Population Fragmented Nuclei (%) [8]: 19%
- Population Hoechst High Intensity Objects (%) [8]: 4%
- Population Membrane Permeable-Phenotype (%) [8]: 10%
- Population Mitochondria Different-Phenotype (%) [8]: 4%
- Population Mitotic Cells (%) [8]: 0%
- Population Normal (%) [8]: 95%
- Population Pyknosed Nuclei (%) [8]: 8%
- Population Tubulin-Different-Phenotype (%) [8]: 9%
- Total Cell Count [8]: 134
- Population Apoptotic (%) [9]: 83%
- Population Fragmented Nuclei (%) [9]: 16%
- Population Healthy Nuclei (%) [9]: 79%
- Population Hoechst High Intensity Objects (%) [9]: 2%
- Population Membrane Permeable-Phenotype (%) [9]: 4%
- Population Mitochondria Different-Phenotype (%) [9]: 2%
- Population Mitotic Cells (%) [9]: 16%
- Population Normal (%) [9]: 97%
- Population Pyknosed Nuclei (%) [9]: 4%
- Population Tubulin-Different-Phenotype (%) [9]: 1%
- Total Cell Count [9]: 430
- Population Apoptotic (%) [10]: 86%
- Population Healthy Nuclei (%) [10]: 73%
- Population Mitochondria Different-Phenotype (%) [10]: 0%
- Population Mitotic Cells (%) [10]: 13%
- Population Pyknosed Nuclei (%) [10]: 9%
- Population Tubulin-Different-Phenotype (%) [10]: 2%
- Total Cell Count [10]: 227
- Population Apoptotic (%) [11]: 89%
- Population Fragmented Nuclei (%) [11]: 19%
- Population Healthy Nuclei (%) [11]: 73%
- Population Hoechst High Intensity Objects (%) [11]: 1%
- Population Membrane Permeable-Phenotype (%) [11]: 4%
- Population Mitochondria Different-Phenotype (%) [11]: 2%
- Population Mitotic Cells (%) [11]: 10%
- Population Normal (%) [11]: 98%
- Population Pyknosed Nuclei (%) [11]: 7%
- Population Tubulin-Different-Phenotype (%) [11]: 3%
- Total Cell Count [11]: 370
- Population Apoptotic (%) [12]: 85%
- Population Fragmented Nuclei (%) [12]: 15%
- Population Healthy Nuclei (%) [12]: 72%
- Population Hoechst High Intensity Objects (%) [12]: 6%
- Population Membrane Permeable-Phenotype (%) [12]: 9%
- Population Mitochondria Different-Phenotype (%) [12]: 5%
- Population Mitotic Cells (%) [12]: 15%
- Population Normal (%) [12]: 93%
- Population Pyknosed Nuclei (%) [12]: 12%
- Population Tubulin-Different-Phenotype (%) [12]: 6%
- Total Cell Count [12]: 175
